{"source": "ChEMBL document CHEMBL2384906", "about": "“Biological activity, design, synthesis and structure activity relationship of some novel derivatives of curcumin containing sulfonamides” (Eur J Med Chem, 2013)", "key": {"[1]": {"system": "Mus musculus", "experiment": "Antiinflammatory activity in mouse assessed as inhibition of carrageenan-induced increase in paw volume at 200 mg/kg, ip administered 1 hr prior to carrageenan challenge measured after 3 hrs relative to control", "assay_type": "functional", "details": "route intraperitoneal", "outline": "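Mice were fasted 2 h and placed in groups of five. Controls received saline i.p. Phenylbutazone was given at 100 mg/kg i.p., curcumin at 200 mg/kg i.p., and derivatives at 200 mg/kg. After 1 h, 0.1 mL of 1% carrageenan in saline was injected subplantar into the right hind paw. Paw volume was followed by plethysmometer for 3 h, and % inhibition was calculated as (Vc − Vt)/Vc × 100.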"}, "[2]": {"system": "Trichoderma viride", "experiment": "Antifungal activity against Trichoderma viride MTCC 1107 after 48 hrs", "assay_type": "functional", "details": "MTCC 1107, 48 h"}, "[3]": {"system": "Trichoderma viride", "experiment": "Antifungal activity against Trichoderma viride MTCC 1107 assessed as zone of inhibition at 20 uM after 48 hrs by disc diffusion method", "assay_type": "functional", "outline": "(§1)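 Spores from 4-day potato dextrose agar cultures, suspended in sterile water at 1.5 × 10⁵ CFU/mL. 0.2 mL was spread on potato dextrose agar. 5 mm filter-paper discs soaked with test compound were laid on the lawn. Incubation was 48 h at 28 °C, then the inhibition zone was measured in mm. Fluconazole was the positive control and acetone the negative control.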"}, "[4]": {"system": "Trichoderma viride", "experiment": "Antifungal activity against Trichoderma viride MTCC 1107 assessed as zone of inhibition at 40 uM after 48 hrs by disc diffusion method", "assay_type": "functional", "outline": "as §1"}, "[5]": {"system": "Trichoderma viride", "experiment": "Antifungal activity against Trichoderma viride MTCC 1107 assessed as zone of inhibition at 80 uM after 48 hrs by disc diffusion method", "assay_type": "functional", "details": "MTCC 1107, 48 h, read-out: IZ", "outline": "as §1"}, "[6]": {"system": "Curvularia lunata", "experiment": "Antifungal activity against Curvularia lunata MTCC 581 after 48 hrs", "assay_type": "functional", "details": "MTCC 581, 48 h"}, "[7]": {"system": "Curvularia lunata", "experiment": "Antifungal activity against Curvularia lunata MTCC 581 assessed as zone of inhibition at 20 uM after 48 hrs by disc diffusion method", "assay_type": "functional", "outline": "as §1"}, "[8]": {"system": "Curvularia lunata", "experiment": "Antifungal activity against Curvularia lunata MTCC 581 assessed as zone of inhibition at 40 uM after 48 hrs by disc diffusion method", "assay_type": "functional", "details": "MTCC 581, 48 h, read-out: IZ", "outline": "as §1"}, "[9]": {"system": "Aspergillus flavus", "experiment": "Antifungal activity against Aspergillus flavus MTCC 1021 after 48 hrs", "assay_type": "functional"}, "[10]": {"system": "Curvularia lunata", "experiment": "Antifungal activity against Curvularia lunata MTCC 581 assessed as zone of inhibition at 80 uM after 48 hrs by disc diffusion method", "assay_type": "functional", "details": "MTCC 581, 48 h, read-out: IZ", "outline": "as §1"}, "[11]": {"system": "Aspergillus flavus", "experiment": "Antifungal activity against Aspergillus flavus MTCC 1021 assessed as zone of inhibition at 80 uM after 48 hrs by disc diffusion method", "assay_type": "functional", "outline": "as §1"}, "[12]": {"system": "Aspergillus niger", "experiment": "Antifungal activity against Aspergillus niger MTCC 1108 after 48 hrs", "assay_type": "functional"}, "[13]": {"system": "Aspergillus niger", "experiment": "Antifungal activity against Aspergillus niger MTCC 1108 assessed as zone of inhibition at 80 uM after 48 hrs by disc diffusion method", "assay_type": "functional", "outline": "as §1"}, "[14]": {"system": "Escherichia coli", "experiment": "Antimicrobial activity against Escherichia coli ATCC 35218 after 24 hrs by broth micro serial dilution method", "assay_type": "functional", "details": "ATCC 35218, 24 h", "outline": "(§2)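 This was broth microdilution in autoclaved Mueller-Hinton broth. 150 µL of compound per well was serially diluted […], and 50 µL of test organism was added. Plates were incubated 24 h at 37 °C and optical density was read.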"}, "[15]": {"system": "Escherichia coli", "experiment": "Antimicrobial activity against Escherichia coli ATCC 35218 assessed as diameter of inhibition zone at 20 uM after 24 hrs by Kirby -Baur disc diffusion method", "assay_type": "functional", "outline": "(§3)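 Kirby-Bauer disc diffusion was used. Acetone stocks (160 µM) were serially doubled down to 80, 40 and 20 µM. 4 µL of each went onto 5 mm sterile paper discs, which were dried 30 min at 50 °C. Inoculum was 1.5 × 10⁸ CFU/mL diluted to 3 × 10² CFU/mL, and 50 µL was spread on Mueller-Hinton agar. After 24 h at 37 °C the inhibition-zone diameter was measured. Ciprofloxacin served as positive control.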"}, "[16]": {"system": "Escherichia coli", "experiment": "Antimicrobial activity against Escherichia coli ATCC 35218 assessed as diameter of inhibition zone at 40 uM after 24 hrs by Kirby -Baur disc diffusion method", "assay_type": "functional", "outline": "as §3"}, "[17]": {"system": "Escherichia coli", "experiment": "Antimicrobial activity against Escherichia coli ATCC 35218 assessed as diameter of inhibition zone at 80 uM after 24 hrs by Kirby -Baur disc diffusion method", "assay_type": "functional", "details": "ATCC 35218, 24 h, read-out: DIZ", "outline": "as §3"}, "[18]": {"system": "Pseudomonas aeruginosa", "experiment": "Antimicrobial activity against Pseudomonas aeruginosa ATCC 15499 after 24 hrs by broth micro serial dilution method", "assay_type": "functional", "details": "ATCC 15499, 24 h", "outline": "as §2"}, "[19]": {"system": "Pseudomonas aeruginosa", "experiment": "Antimicrobial activity against Pseudomonas aeruginosa ATCC 15499 assessed as diameter of inhibition zone at 20 uM after 24 hrs by Kirby -Baur disc diffusion method", "assay_type": "functional", "outline": "as §3"}, "[20]": {"system": "Pseudomonas aeruginosa", "experiment": "Antimicrobial activity against Pseudomonas aeruginosa ATCC 15499 assessed as diameter of inhibition zone at 40 uM after 24 hrs by Kirby -Baur disc diffusion method", "assay_type": "functional", "outline": "as §3"}, "[21]": {"system": "Pseudomonas aeruginosa", "experiment": "Antimicrobial activity against Pseudomonas aeruginosa ATCC 15499 assessed as diameter of inhibition zone at 80 uM after 24 hrs by Kirby -Baur disc diffusion method", "assay_type": "functional", "details": "ATCC 15499, 24 h, read-out: DIZ", "outline": "as §3"}, "[22]": {"system": "Salmonella typhi", "experiment": "Antimicrobial activity against Salmonella typhi ATCC 23564 after 24 hrs by broth micro serial dilution method", "assay_type": "functional, Salmonella enterica subsp. enterica serovar Typhi", "details": "Salmonella enterica, ATCC 23564, 24 h"}, "[23]": {"system": "Salmonella typhi", "experiment": "Antimicrobial activity against Salmonella typhi ATCC 23564 assessed as diameter of inhibition zone at 20 uM after 24 hrs by Kirby -Baur disc diffusion method", "assay_type": "functional", "details": "Salmonella enterica subsp. enterica serovar Typhi"}, "[24]": {"system": "Salmonella typhi", "experiment": "Antimicrobial activity against Salmonella typhi ATCC 23564 assessed as diameter of inhibition zone at 40 uM after 24 hrs by Kirby -Baur disc diffusion method", "assay_type": "functional, Salmonella enterica subsp. enterica serovar Typhi", "details": "Salmonella enterica, ATCC 23564, 24 h; read-out: DIZ"}, "[25]": {"system": "Salmonella typhi", "experiment": "Antimicrobial activity against Salmonella typhi ATCC 23564 assessed as diameter of inhibition zone at 80 uM after 24 hrs by Kirby -Baur disc diffusion method", "assay_type": "functional, Salmonella enterica subsp. enterica serovar Typhi", "details": "Salmonella enterica, ATCC 23564, 24 h; read-out: DIZ"}, "[26]": {"system": "Bacillus cereus", "experiment": "Antimicrobial activity against Bacillus cereus MTCC 7350 after 24 hrs by broth micro serial dilution method", "assay_type": "functional", "details": "MTCC 7350, 24 h", "outline": "as §2"}, "[27]": {"system": "Bacillus cereus", "experiment": "Antimicrobial activity against Bacillus cereus MTCC 7350 assessed as diameter of inhibition zone at 80 uM after 24 hrs by Kirby -Baur disc diffusion method", "assay_type": "functional", "details": "MTCC 7350, 24 h, read-out: DIZ", "outline": "as §3"}, "[28]": {"system": "Staphylococcus aureus", "experiment": "Antimicrobial activity against Staphylococcus aureus ATCC 11632 after 24 hrs by broth micro serial dilution method", "assay_type": "functional", "details": "ATCC 11632, 24 h", "outline": "as §2"}, "[29]": {"system": "Staphylococcus aureus", "experiment": "Antimicrobial activity against Staphylococcus aureus ATCC 11632 assessed as diameter of inhibition zone at 80 uM after 24 hrs by Kirby -Baur disc diffusion method", "assay_type": "functional", "outline": "as §3"}}, "note": "Activity calls are given as the source filed them. The calls are words filed in the database; no cut-off is given here.", "data": [{"smiles": "COc1cc(/C=C/C(=O)CC(=O)/C=C/c2ccc(O)c(OC)c2)ccc1O", "note": "[CURCUMIN]", "values": [{"measurement": "inhibition in vivo at 200 mg/kg", "setting": "[1]", "value": 12.9, "unit": "%"}, {"measurement": "MIC", "setting": "[2]", "value": "> 80", "unit": "µM"}, {"measurement": "inhibition zone (IZ)", "setting": "[3]", "value": "inactive"}, {"measurement": "inhibition zone (IZ)", "setting": "[4]", "value": "inactive"}, {"measurement": "zone of inhibition at 80 µM", "setting": "[5]", "value": 9, "unit": "mm"}, {"measurement": "MIC", "setting": "[6]", "value": "> 80", "unit": "µM"}, {"measurement": "inhibition zone (IZ)", "setting": "[7]", "value": "inactive"}, {"measurement": "zone of inhibition at 40 µM", "setting": "[8]", "value": 9, "unit": "mm"}, {"measurement": "MIC", "setting": "[9]", "value": "inactive"}, {"measurement": "zone of inhibition at 80 µM", "setting": "[10]", "value": 11, "unit": "mm"}, {"measurement": "inhibition zone (IZ)", "setting": "[11]", "value": "inactive"}, {"measurement": "MIC", "setting": "[12]", "value": "inactive"}, {"measurement": "inhibition zone (IZ)", "setting": "[13]", "value": "inactive"}, {"measurement": "MIC", "setting": "[14]", "value": "> 80", "unit": "µM"}, {"measurement": "diameter of the inhibition zone (DIZ)", "setting": "[15]", "value": "inactive"}, {"measurement": "diameter of the inhibition zone (DIZ)", "setting": "[16]", "value": "inactive"}, {"measurement": "zone of inhibition at 80 µM", "setting": "[17]", "value": 12, "unit": "mm"}, {"measurement": "MIC", "setting": "[18]", "value": "> 80", "unit": "µM"}, {"measurement": "diameter of the inhibition zone (DIZ)", "setting": "[19]", "value": "inactive"}, {"measurement": "diameter of the inhibition zone (DIZ)", "setting": "[20]", "value": "inactive"}, {"measurement": "zone of inhibition at 80 µM", "setting": "[21]", "value": 11, "unit": "mm"}, {"measurement": "MIC", "setting": "[22]", "value": "> 80", "unit": "µM"}, {"measurement": "diameter of the inhibition zone (DIZ)", "setting": "[23]", "value": "inactive"}, {"measurement": "zone of inhibition at 40 µM", "setting": "[24]", "value": 9, "unit": "mm"}, {"measurement": "zone of inhibition at 80 µM", "setting": "[25]", "value": 11, "unit": "mm"}, {"measurement": "MIC", "setting": "[26]", "value": "> 80", "unit": "µM"}, {"measurement": "zone of inhibition at 80 µM", "setting": "[27]", "value": 9, "unit": "mm"}, {"measurement": "MIC", "setting": "[28]", "value": 80, "unit": "µM"}, {"measurement": "diameter of the inhibition zone (DIZ)", "setting": "[29]", "value": "inactive"}]}]}
